A selection: hits, their analogues and other compounds. The true share with any hit is near 3%.
NPR1 activator – GC-A (human) enzyme activation; P16066; HEK293 GC-A cells, cGMP TR-FRET, EC30 ANP; 0% at EC30 ANP, 100% saturating ANP; 370,000 tested, 0.14% active; activation, % at 10 µM; in the data active = activation above about 40%
Target sequence (P16066 whole entry, looked up): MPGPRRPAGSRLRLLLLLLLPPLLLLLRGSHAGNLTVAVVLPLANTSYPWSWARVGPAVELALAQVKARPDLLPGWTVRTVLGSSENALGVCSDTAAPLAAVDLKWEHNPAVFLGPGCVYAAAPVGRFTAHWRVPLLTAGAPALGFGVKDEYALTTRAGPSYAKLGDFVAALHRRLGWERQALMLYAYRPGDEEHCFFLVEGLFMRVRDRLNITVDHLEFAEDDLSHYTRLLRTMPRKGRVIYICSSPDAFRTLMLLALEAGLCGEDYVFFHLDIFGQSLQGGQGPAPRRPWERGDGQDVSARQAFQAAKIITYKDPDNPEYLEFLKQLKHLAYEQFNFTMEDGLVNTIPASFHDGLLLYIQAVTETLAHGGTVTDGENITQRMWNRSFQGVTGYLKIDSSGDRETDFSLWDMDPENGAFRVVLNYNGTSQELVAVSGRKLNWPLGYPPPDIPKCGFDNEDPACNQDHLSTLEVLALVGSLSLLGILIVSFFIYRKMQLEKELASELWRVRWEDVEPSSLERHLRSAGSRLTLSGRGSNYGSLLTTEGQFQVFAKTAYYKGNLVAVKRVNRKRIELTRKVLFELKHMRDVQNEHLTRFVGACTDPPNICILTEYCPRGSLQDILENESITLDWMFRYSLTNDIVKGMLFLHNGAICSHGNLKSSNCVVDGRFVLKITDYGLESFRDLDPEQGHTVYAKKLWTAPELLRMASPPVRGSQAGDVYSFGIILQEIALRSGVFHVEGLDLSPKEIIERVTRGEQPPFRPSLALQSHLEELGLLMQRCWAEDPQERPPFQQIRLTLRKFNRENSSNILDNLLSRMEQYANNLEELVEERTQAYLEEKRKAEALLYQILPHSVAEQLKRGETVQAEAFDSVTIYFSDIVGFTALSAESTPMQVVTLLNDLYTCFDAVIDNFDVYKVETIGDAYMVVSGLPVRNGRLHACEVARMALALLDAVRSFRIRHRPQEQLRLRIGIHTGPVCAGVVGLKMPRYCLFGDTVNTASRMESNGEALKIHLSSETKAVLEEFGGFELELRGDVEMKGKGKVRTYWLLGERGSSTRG
aDG glyco act – increases alpha dystroglycan glycosylation. Pro5-aDG cells, alpha-DG glycosylation AlphaScreen (IIH6); 0% Pro5, 100% B10-LARGE cell signal. activation, % at 10 µM. 360,000 tested, 0.22% active. AID 624168;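 active = activation of at least 8% versus controls, or a plate z-score of at least 8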;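 also: Pro5 are CHO cells carrying HIG-tagged alpha-DG that lacks glycosylation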
GRIN3A LBD mod – NR3A (human) ligand-binding domain modulation; NR3A LBD differential scanning fluorimetry, Tm shift; 0% = protein alone, 100% = glycine-bound protein; 340,000 tested, 2.5% active; Tm shift relative to glycine control, % at 25 µM; AID 1259313;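 active = melting temperature shift of at least 10% of the positive control shift, at one fixed dose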
GASC-1 inh – human JMJD2C demethylase inhibition | GST-JMJD2C(1-420) H3K9me3 demethylation, DELFIA europium | inhibition, % at 2.35 µM | 330,000 tested, 0.069% active | AID 2099;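 active = more than half of a compound's replicate wells show inhibition beyond 50%, single wells judged on their own value; inconclusive = some, but no more than half, of replicates pass 50% inhibition; inactive = no replicate passes 50% inhibition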;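 also: signal counts dimethyl H3K9 product captured on neutravidin plate; 0% = median of DMSO wells and 100% = 0.3 times that DMSO median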
Hep lipid drop – modulators of hepatic lipid droplet formation; AML12 mouse hepatocytes, oleate lipid droplets, BODIPY imaging; inhibition, % at 6.5 µM; 240,000 tested, 0.4% active; AID 1656;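 active = lipid droplet intensity inhibited by at least 50%, with more than 500 cells counted; inconclusive = wells with under 300 cells, treated as cytotoxic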
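Material – mouse AML12 hepatocyte cell line, fixed after treatment · Compound dosing – one dose, 6.5 µM compound · Times – compound with oleate, overnight · Measured by – Image-based BODIPY and DAPI two-channel analysis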
NPR2 activator – GC-B (human) receptor activation. P20594. HEK293-GC-B cells, CNP EC30, cGMP TR-FRET; 0% at EC30 CNP, 100% saturating CNP. activation, % at 10 µM. 370,000 tested, 0.11% active. AID 1920062;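 active = activation at 10 µM reaching about 35% in either raw or pattern-adjusted values, limit read from the data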
* hit, by the source's call; i = inactive; ? = inconclusive; nt = no result given.

SMILES	NPR1 activator	aDG glyco act	GRIN3A LBD mod	GASC-1 inh	Hep lipid drop	NPR2 activator
O=C(Nc1ccc(Br)cc1)c1cccn1-c1ncc(C(F)(F)F)cc1Cl	3	0	13*	i	nt	0
O=C(N/N=C/c1cccc([N+](=O)[O-])c1)c1cc(-c2ccc3c4c(cccc24)CC3)n[nH]1	-2	0	18*	15	-14	-3
O=C1NCCCc2c1no[n+]2[O-]	3	0	11*	10	-3	1
Cc1ccc(NCC(=O)N=Nc2c(O)[nH]c3ccc([N+](=O)[O-])cc23)cc1	-2	nt	-1	7	nt	-4
Cc1ccc(N2C(S)=C(C#N)C(=O)NC23CCCCC3)cc1	2	0	0	8	-4	4
CCn1c(O)c(/C=C2\C=NN=C2c2ccc(C)cc2)sc1=S	2	0	12*	4	2	10
Cc1[nH]c2ccccc2c1CC(=O)Nc1ccc(Nc2cccnc2)c(-c2ccc(-c3ccccc3)cc2F)c1	-4	nt	nt	nt	nt	0
CCCCCCCCCCNC(=O)C(=O)Nc1ccccn1	nt	0	12*	17	-8	nt
CCCCNc1nc(Nc2ccc(C)c(Cl)c2)c2cnn(C)c2n1	4	1	15*	0	-1	15
Cc1onc(-c2ccccc2)c1C(=O)Nc1sc2c(c1C#N)CCC2	1	0	2	-1	2	-5
CC(C)(C)NS(=O)(=O)c1ccc2nc(NC(=O)c3ccc(N4C(=O)CCC4=O)cc3)sc2c1	5	0	1	-10	10	3
O=C(/C=C/c1ccccc1)NC(=O)c1ccccc1O	-3	0	-2	9	-22	-3
CSc1ccc(CN2CCC2(C)C(=O)Nc2cccc(Oc3ccccc3)c2)cc1 (stereo unspecified)	7	0	nt	nt	nt	12
O=C(CC1Nc2ccccc2NC1=O)Nc1cc(Cl)cc(Cl)c1 (stereo unspecified)	-3	1	29*	4	10	-7
CCOc1ccc(/C=C/C2=Cc3c(sc(NC(=O)CSc4n[nH]c(N)n4)c3C#N)C(C)(C)C2)cc1	-10	0	14*	-1	nt	-3
COC(=O)CCC1(C(N)=O)CCC(=O)c2ccccc21 (stereo unspecified)	2	0	13*	nt	nt	-3
O=C1NN(c2ccccc2)C(=O)/C1=C\c1cccc(OC(=O)c2cccs2)c1	41*	0	-9	16	-2	12
Cc1ccc(C(=O)NCC(=O)OCc2nc3sc(C)c(C)c3c(=O)[nH]2)cc1	-4	nt	nt	nt	nt	-3
CCOc1ccccc1OCCCC(=O)Nc1cc(S(=O)(=O)N2CCCCC2)ccc1C	-2	0	nt	nt	nt	0
COc1cc(NC(=O)c2cccc(Cl)c2)ccc1NC(=O)c1cccs1	2	1	30*	8	9	-9
Cc1ccc(C2=NN(C(=O)C3CCCO3)C(c3ccco3)C2)cc1 (stereo unspecified)	-1	1	0	-8	-1	-1
Cc1ccc(NC(=O)CSc2nc3nc(C)c(Br)cc3[nH]2)cc1F	1	0	14*	3	3	-3
NC(=N\N=Cc1ccco1)/C(N)=N/N=Cc1ccco1	-3	0	0	nt	nt	-1
O=C(N/N=C/c1cccc(O)c1)c1ccc(COc2cccc3cccnc23)cc1	-2	0	4	2	27	-3
Cc1cc(C2(c3ccc(O)c(C)c3)OC(=O)c3ccccc32)ccc1O	-7	0	-7	8	-4	0
SMILES	NPR1 activator	aDG glyco act	GRIN3A LBD mod	GASC-1 inh	Hep lipid drop	NPR2 activator
COc1cc(/C=N/Nc2nnc3c(n2)[nH]c2ccccc23)ccc1O	-3	0	10	3	-1	-2
CCCc1cc(-c2n[nH]c(=S)n2-c2cccc(C)c2)cs1	2	0	14*	-1	5	-2
C=C(C)CNC(=S)NNC(=O)CCn1c2ccccc2c2ccccc21	-7	1	1	-3	1	1
COCc1c(C(=O)N/N=C\c2ccccn2)nnn1-c1nonc1N	1	0	-2	7	-8	-8
COc1ccc(NC(=O)c2cc(-c3cc(Cl)ccc3OC)n[nH]2)cc1OC	45*	0	nt	nt	nt	53*
N#CCCn1cc(C=C(C#N)C#N)c(-c2ccc(Cl)cc2)n1	4	0	1	1	1	2
CCOc1cc(/C=C/c2ccc3cccc([N+](=O)[O-])c3n2)ccc1O	-9	0	25*	-6	-6	-7
O=C(O)c1ccc2c(=O)n3c(nc2c1)/C(=C/c1cccc(O)c1)CC3	-1	0	1	-11	nt	0
CCC(C(=O)OCC(=O)Nc1cc(Cl)cc(Cl)c1)c1ccccc1 (stereo unspecified)	0	1	12*	74	-5	-11
CC(=O)c1cccc(NC(=O)C(=O)Nc2cccc3ccccc23)c1	-1	0	62*	-7	-2	-3
O=S(=O)(Nc1cc(Cl)ccc1-n1cncn1)c1ccccc1Cl	2	0	-3	nt	nt	4
Cc1nc2ccc(NC(=O)COc3ccccc3[N+](=O)[O-])cc2s1	1	0	1	-23	17	-5
CCOc1ccc(NC(=S)Nc2ccc(F)cc2)cc1	2	0	-8	5	-11	0
COc1ccc(C(=O)Nc2cc(C(F)(F)F)ccc2-n2cnc3ccccc32)cc1	-3	0	14*	-6	0	-1
Cc1c(Cl)cccc1NC(=O)COC(=O)CCc1nc2ccccc2n1-c1ccccc1	-10	0	25*	-2	12	-8
CC(C)CN(C(=O)CCC(=O)OC(C)C(=O)Nc1cccc(C#N)c1)c1c(N)n(CC(C)C)c(=O)[nH]c1=O (stereo unspecified)	4	0	-1	-4	nt	-2
O=C1C(=C2SCCCS2)CC/C1=C\c1ccc(F)cc1	12	0	-2	2	nt	3
Oc1cccc(-c2nc3ccc4ccccc4c3c3c2CCC3)c1	2	0	12*	2	-9	-1
O=C(COc1cccc(NC(=O)c2cccs2)c1)c1ccc(F)cc1	6	0	13*	-16	-16	7
O=S(=O)(c1ccc(Cl)cc1)N1CCN(C(=S)Nc2ccc(F)c(Cl)c2)CC1	-6	0	18*	8	21	-1
Nc1nonc1-n1nnc(C(=O)N/N=C/c2cccnc2)c1CSC1=NCCS1	1	0	-2	-12	6	5
CCOc1ccc(NC(=O)Nc2ccc3nccnc3c2)cc1	3	0	24*	-5	nt	3

Bioassay records (PubChem BioAssay)
